Calls of active or inactive are those of the source. The calls are words filed in the database; no cut-off is given here.
How the values were obtained:
[1] = system: MEF; assay: Antiproliferative activity against NUAK1+/+ MEF cells assessed as reduction in cell viability at 10 uM after 5 days by CellTiter 96 non-radioactive cell proliferation assay; type: functional, cell-based; settings: Mus musculus, time 5.0 day
How it was run: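 Colorimetric CellTiter 96 AQueous proliferation assay in 96-well format; 2000 cells/well seeded for U2OS, 3000 cells/well for MEFs; grown 5 days with or without 10 μM inhibitor; run in triplicate. Inhibitors dissolved in DMSO, final DMSO in medium ≤1%. MEFs cultured in DMEM/10% FBS, glutamine, non-essential amino acids, sodium pyruvate.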

[2] = molecular target: Mitogen-activated protein kinase 13 (Homo sapiens) (UniProt O15264); assay: Inhibition of recombinant human GST-tagged P38delta (1 to 365 residues) expressed in Escherichia coli assessed as remaining activity at 1 uM using MBP as substrate incubated for 30 mins in presence of [gamma-33P]ATP by filter binding method relative to control
How it was run: (§1)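 Screened at the International Centre for Protein Kinase Profiling against a 140-kinase panel, with inhibitor at 0.1 or 1 μM; activity expressed as percentage of DMSO control reactions, mean of triplicate reactions.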

[3] = system: MEF; assay: Inhibition of cell migration in NUAK1+/+ MEF cells at 10 uM pre incubated for 1 hr followed by overnight incubation and measured after 15 to 20 hrs by microscopic based wound healing assay; type: functional; settings: Mus musculus
How it was run: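 Wound healing: equal MEF numbers loaded into both chambers of inserts with a 500 μm gap, inhibitor (10 μM) added 1 h before; after overnight at 37 °C, 5% CO2 insert removed and gap closure filmed by time-lapse microscopy every 2 min over 15–20 h; triplicate.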

[4] = molecular target: T1, Aurora kinase A (Homo sapiens) (UniProt O14965); assay: Inhibition of recombinant human N-terminal […] Aurora A (2 to 403 residues) expressed in Escherichia coli assessed as remaining activity at 1 uM using LRRLSLGLRRLSLGLRRLSLGLRRLSLG as substrate incubated for 30 mins in presence of [gamma-33P]ATP by filter binding method relative to control; how it was run: as §1
T1 sequence (whole entry): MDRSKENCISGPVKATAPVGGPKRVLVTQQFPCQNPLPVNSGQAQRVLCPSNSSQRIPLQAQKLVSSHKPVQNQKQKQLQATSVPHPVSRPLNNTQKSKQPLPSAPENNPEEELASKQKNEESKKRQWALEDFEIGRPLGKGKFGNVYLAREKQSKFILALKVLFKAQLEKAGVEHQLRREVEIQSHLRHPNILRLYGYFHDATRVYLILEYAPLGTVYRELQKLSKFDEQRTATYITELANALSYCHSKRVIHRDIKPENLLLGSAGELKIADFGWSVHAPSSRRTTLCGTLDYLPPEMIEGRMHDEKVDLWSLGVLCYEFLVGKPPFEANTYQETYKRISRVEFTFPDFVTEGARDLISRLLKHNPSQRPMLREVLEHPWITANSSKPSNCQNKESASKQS

Mitogen-activated protein kinase 13 (Homo sapiens), sequence (O15264 whole entry, the tested form may be a part): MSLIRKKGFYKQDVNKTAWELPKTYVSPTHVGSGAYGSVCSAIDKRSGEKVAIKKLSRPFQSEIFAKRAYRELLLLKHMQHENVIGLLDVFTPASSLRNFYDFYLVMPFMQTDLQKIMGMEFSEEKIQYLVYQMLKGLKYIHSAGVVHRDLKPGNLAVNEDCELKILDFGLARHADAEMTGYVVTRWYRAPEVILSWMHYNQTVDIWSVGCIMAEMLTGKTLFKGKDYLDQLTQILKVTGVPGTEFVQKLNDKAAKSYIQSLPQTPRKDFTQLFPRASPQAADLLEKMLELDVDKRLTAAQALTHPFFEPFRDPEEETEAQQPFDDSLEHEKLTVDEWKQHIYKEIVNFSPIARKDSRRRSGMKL

## CCC(=O)Nc1cccc(Oc2nc(Nc3ccc(N4CCN(C)CC4)cc3OC)ncc2Cl)c1
[1]
  inhibition: Active
[2]
  Activity: 63%
[3]
  inhibition: Active
[4]
  Activity: 75%

Reference: ChEMBL document CHEMBL5705897, “Characterization of WZ4003 and HTH-01-015 as selective inhibitors of the LKB1-tumour-suppressor-activated NUAK kinases” (Biochem J, 2014)
